Experimental data reported in BindingDB's records for doi:10.1016/j.bmc.2008.06.044 (University of Montreal, 2008).

Legend:
[1] = Inhibition of recombinant galectin 1 in human O type red blood cells by hemagglutinination assay
[2] = Inhibition of recombinant galectin 3 in human O type red blood cells by hemagglutinination assay
[3] = target: Galectin-1 (Homo sapiens, UniProt P09382); test: Inhibition of recombinant galectin 1 in human O type red blood cells by hemagglutinination assay
How it was run: (§1)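 Human type O erythrocytes were fixed with 3% glutaraldehyde in PBS containing 0.0025% NaN3, then used at 0.0025% final. Galectin at 1 µM was incubated with the RBCs, with or without a range of inhibitor concentrations, at 37 °C for 30 min. RBC aggregation was then scored, in triplicate.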

[4] = target: Galectin-3 (Homo sapiens, UniProt P17931); test: Inhibition of recombinant galectin 3 in human O type red blood cells by hemagglutinination assay
How it was run: as §1

Chain of Galectin-1 (P09382 whole entry): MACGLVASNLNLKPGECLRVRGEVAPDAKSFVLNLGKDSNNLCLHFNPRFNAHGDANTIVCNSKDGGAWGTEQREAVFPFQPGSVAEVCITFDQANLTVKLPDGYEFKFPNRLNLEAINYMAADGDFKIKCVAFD
Chain of Galectin-3 (P17931 whole entry): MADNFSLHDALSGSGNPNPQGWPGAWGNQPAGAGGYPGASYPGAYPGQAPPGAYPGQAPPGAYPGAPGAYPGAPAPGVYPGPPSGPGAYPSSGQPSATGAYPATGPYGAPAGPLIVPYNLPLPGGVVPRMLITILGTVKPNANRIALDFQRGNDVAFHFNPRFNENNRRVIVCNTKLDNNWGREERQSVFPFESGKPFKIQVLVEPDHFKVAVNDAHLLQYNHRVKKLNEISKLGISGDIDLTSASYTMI

| SMILES | IC50 [1] [mM] | IC50 [2] [mM] | IC50 [3] [mM] | IC50 [4] [mM] |
| --- | --- | --- | --- | --- |
| CC(=O)C[C@@H]1O[C@H](CO)[C@H](O)[C@H](O)[C@H]1O [1-((2S,3R,4R,5R,6R)-3,4,5-trihydroxy-6-(hydroxymethyl)-tetrahydro-2H-pyran-2-yl)propan-2-one] | > 5 | 5 | – | – |
| C=C(C[C@@H]1O[C@H](CO)[C@H](O)[C@H](O)[C@H]1O)c1cccc([N+](=O)[O-])c1 [(2R,3R,4R,5R,6S)-2-(hydroxymethyl)-6-(2-(3-nitrophenyl)allyl)-tetrahydro-2H-pyran-3,4,5-triol] | 5 | > 5 | – | – |
| C=C(C[C@@H]1O[C@H](CO)[C@H](O)[C@H](O)[C@H]1O)c1ccc(OC)cc1 [(2R,3R,4R,5R,6S)-2-(hydroxymethyl)-6-(2-(4-methoxyphenyl)allyl)-tetrahydro-2H-pyran-3,4,5-triol] | > 5 | 5 | – | – |
| C/C=C/[C@@H]1O[C@H](CO)[C@H](O)[C@H](O)[C@H]1O [(2R,3R,4R,5R,6S,E)-2-(hydroxymethyl)-6-(prop-1-enyl)-tetrahydro-2H-pyran-3,4,5-triol] | > 5 | > 5 | – | – |
| OC[C@@H]1O[C@H](n2cc(CS[C@@H]3O[C@H](CO)[C@H](O)[C@H](O)[C@H]3O)nn2)[C@@H](O)[C@H](O)[C@@H]1O [(2R,3R,4S,5R,6S)-2-(hydroxymethyl)-6-((1-((2S,3S,4R,5S,6S)-3,4,5-trihydroxy-6-(hydroxymethyl)-tetrahydro-2H-pyran-2-yl)-1H-1,2,3-triazol-4-yl)methylthio)-tetrahydro-2H-pyran-3,4,5-triol] | > 5 | 2.5 | – | – |
| C#CCS[C@@H]1O[C@H](CO)[C@H](O)[C@H](O)[C@H]1O [(2R,3R,4S,5R,6S)-2-(hydroxymethyl)-6-(prop-2-ynylthio)-tetrahydro-2H-pyran-3,4,5-triol] | > 5 | 2.5 | – | – |
| OC[C@@H]1O[C@H](SCC#Cc2ccc(C#CCS[C@@H]3O[C@H](CO)[C@H](O)[C@H](O)[C@H]3O)cc2)[C@@H](O)[C@H](O)[C@@H]1O [(2R,3S,4S,5R,6S)-2-(hydroxymethyl)-6-(3-(4-(3-((2R,3S,4R,5S,6S)-3,4,5-trihydroxy-6-(hydroxymethyl)-tetrahydro-2H-pyran-2-ylthio)prop-1-ynyl)phenyl)prop-2-ynylthio)-tetrahydro-2H-pyran-3,4,5-triol] | 2.5 | > 5 | – | – |
| OC[C@H]1O[C@@H](C/C=C/c2cccc(/C=C/C[C@@H]3O[C@H](CO)[C@H](O)[C@H](O)[C@H]3O)c2)[C@H](O)[C@@H](O)[C@H]1O [(2S,3R,4R,5R,6R)-2-((12S,14R,15R,16R,17R,E)-3-((E)-3-((2S,3R,4R,5R,6R)-3,4,5-trihydroxy-6-(hydroxymethyl)-tetrahydro-2H-pyran-2-yl)prop-1-enyl)cinnamyl)-6-(hydroxymethyl)-tetrahydro-2H-pyran-3,4,5-triol] | 5 | > 5 | – | – |
| OC[C@H]1O[C@@H](C/C=C/c2ccccc2)[C@H](O)[C@@H](O)[C@H]1O [(2S,3R,4R,5R,6R)-2-cinnamyl-6-(hydroxymethyl)-tetrahydro-2H-pyran-3,4,5-triol] | > 5 | > 5 | – | – |
| OC[C@@H]1O[C@H](O[C@@H]2[C@@H](O)[C@H](O)[C@@H](n3cc(CS[C@@H]4O[C@H](CO)[C@H](O)[C@H](O)[C@H]4O)nn3)O[C@H]2CO)[C@@H](O)[C@H](O)[C@@H]1O [(2S,3R,4S,5R,6R)-2-((1-((2S,3S,4S,5R,6S)-3,4-dihydroxy-6-(hydroxymethyl)-5-((2R,3S,4R,5S,6S)-3,4,5-trihydroxy-6-(hydroxymethyl)-tetrahydro-2H-pyran-2-yloxy)-tetrahydro-2H-pyran-2-yl)-1H-1,2,3-triazol-4-yl)methylthio)-6-(hydroxymethyl)-tetrahydro-2H-pyran-3,4,5-triol] | 0.3 | 0.6 | – | – |
| OC[C@@H]1O[C@H](n2cc(CS[C@@H]3O[C@H](CO)[C@@H](O[C@@H]4O[C@H](CO)[C@H](O)[C@H](O)[C@H]4O)[C@H](O)[C@H]3O)nn2)[C@@H](O)[C@H](O)[C@@H]1O [(2S,3R,4S,5R,6R)-2-((2R,3S,4R,5R,6S)-4,5-dihydroxy-2-(hydroxymethyl)-6-((1-((2S,3S,4R,5S,6S)-3,4,5-trihydroxy-6-(hydroxymethyl)-tetrahydro-2H-pyran-2-yl)-1H-1,2,3-triazol-4-yl)methylthio)-tetrahydro-2H-pyran-3-yloxy)-6-(hydroxymethyl)-tetrahydro-2H-pyran-3,4,5-triol] | 0.6 | 0.3 | – | – |
| C#CCS[C@@H]1O[C@H](CO)[C@@H](O[C@@H]2O[C@H](CO)[C@H](O)[C@H](O)[C@H]2O)[C@H](O)[C@H]1O [(2S,3R,4S,5R,6R)-2-((2R,3S,4R,5R,6S)-4,5-dihydroxy-2-(hydroxymethyl)-6-(prop-2-ynylthio)-tetrahydro-2H-pyran-3-yloxy)-6-(hydroxymethyl)-tetrahydro-2H-pyran-3,4,5-triol] | 0.6 | 0.3 | – | – |
| OC[C@@H]1O[C@H](O[C@@H]2[C@@H](O)[C@H](O)[C@@H](SCC#CC#CCS[C@@H]3O[C@H](CO)[C@@H](O[C@@H]4O[C@H](CO)[C@H](O)[C@H](O)[C@H]4O)[C@H](O)[C@H]3O)O[C@H]2CO)[C@@H](O)[C@H](O)[C@@H]1O [(2S,3R,4S,5R,6R)-2-((2R,3S,4R,5R,6S)-6-(6-((2R,3S,4S,5R,6S)-3,4-dihydroxy-6-(hydroxymethyl)-5-((2R,3S,4R,5S,6S)-3,4,5-trihydroxy-6-(hydroxymethyl)-tetrahydro-2H-pyran-2-yloxy)-tetrahydro-2H-pyran-2-ylthio)hexa-2,4-diynylthio)-4,5-dihydroxy-2-(hydroxymethyl)-tetrahydro-2H-pyran-3-yloxy)-6-(hydroxymethyl)-tetrahydro-2H-pyran-3,4,5-triol] | 0.3 | 0.16 | – | – |
| OC[C@@H]1O[C@H](O[C@@H]2[C@@H](O)[C@H](O)[C@@H](n3cc(CS[C@@H]4O[C@H](CO)[C@@H](O[C@@H]5O[C@H](CO)[C@H](O)[C@H](O)[C@H]5O)[C@H](O)[C@H]4O)nn3)O[C@H]2CO)[C@@H](O)[C@H](O)[C@@H]1O [(2S,3R,4S,5R,6R)-2-((2R,3S,4R,5R,6S)-6-((1-((2S,3S,4S,5R,6S)-3,4-dihydroxy-6-(hydroxymethyl)-5-((2R,3S,4R,5S,6S)-3,4,5-trihydroxy-6-(hydroxymethyl)-tetrahydro-2H-pyran-2-yloxy)-tetrahydro-2H-pyran-2-yl)-1H-1,2,3-triazol-4-yl)methylthio)-4,5-dihydroxy-2-(hydroxymethyl)-tetrahydro-2H-pyran-3-yloxy)-6-(hydroxymethyl)-tetrahydro-2H-pyran-3,4,5-triol] | 0.3 | 0.16 | – | – |
| COC(=O)/C=C/C[C@@H]1O[C@H](CO)[C@H](O)[C@H](O)[C@H]1O [(E)-Methyl 4-(beta-D-galactopyranosyl)-but-2-enoate] | 5 | 5 | – | – |
| OC[C@@H]1O[C@H](SCC#CC#CCS[C@@H]2O[C@H](CO)[C@H](O)[C@H](O)[C@H]2O)[C@@H](O)[C@@H](O)[C@@H]1O [Dimeric galactoside] | 5 | > 5 | – | – |
| OC[C@H]1O[C@H](O)[C@H](O)[C@@H](O)[C@H]1O [GALACTOSE] | – | – | 50 | 50 |
